Data set [1] in a line: Apparent solubility of the compound in phosphate buffer at pH 6.5 by shake flask method relative to ciprofloxacin. It is filed as physicochemical. A digest of the protocol:
(§1)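 Small-scale shake flask. Excess solid in 500 μL medium (n = 3): USP pH 7.4 phosphate buffer, or pH 6.5 phosphate buffer or FaSSIF per Galia. Supernatant assayed by LC-MS/MS.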

Data set [2] can be described thus: Efflux ratio of permeability from basolateral to apical side to apical to basolateral side in human Caco2 cells. It is filed as ADME, cell-based. The following applies: Caco-2.
Data set [3] is described as follows: Apparent permeability of the compound from basolateral to apical side in human Caco2 cells by LC-MS/MS analysis. It is filed as ADME, cell-based. The following applies: Caco-2. The gist of the method: (§2)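 Caco-2 monolayers ([…] cells seeded on polycarbonate inserts, 0.4 μm pores), kept in 90% air/10% CO2. Transport run at 37 °C across a 6.5/7.4 pH gradient, started by adding 10 μM drug to the donor side. Papp = (ΔQ/Δt)/(A·C0), from steady-state flux, filter area and initial donor concentration. LC-MS/MS quantitation. Mean ± SD of triplicates.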
A general note: Caco-2 cells form a polarised layer with tight junctions and transporters.

A short description of data set [4]: Apparent permeability of the compound from apical to basolateral side in human Caco2 cells at pH 6.5/7.4 by LC-MS/MS analysis. The format is ADME, cell-based. The following applies: Caco-2, pH 6.5. A digest of the protocol:
as §2

Data set [5] is described as follows: Apparent solubility of the compound in fasted state simulated intestinal fluid at pH 6.5 by shake flask method relative to ciprofloxacin. It is filed as physicochemical. The following applies: simulated gi fluid. The gist of the method: as §1
The nature of data set [6]: Apparent solubility of the compound in phosphate buffer at pH 7.4 by shake flask method relative to ciprofloxacin. It is filed as physicochemical. A digest of the protocol: as §1

The values that follow come from ChEMBL document CHEMBL2321693, “Optimizing solubility and permeability of a biopharmaceutics classification system (BCS) class 4 antibiotic drug using lipophilic fragments disturbing the crystal lattice” (J Med Chem, 2013).

In general, efflux ratio refers to the permeability from basolateral to apical divided by that in the opposite direction, in the common usage. A word on the Papp B→A: it is the apparent permeability from the basolateral to the apical side of a cell layer. The term Papp A→B denotes the apparent permeability from the apical to the basolateral side of a cell layer. Take `COC(=O)c1cn(C2CC2)c2cc(N3CCNCC3)c(F)cc2c1=O`: the “fold change (FC)” value is listed as 66 in data set [1], 111 in data set [5] and 48 in data set [6]. In data set [2], the efflux ratio was 19. For the same compound, in data set [3], the Papp B→A was 19.7 ×10⁻⁶ cm/s. Further, the Papp A→B in data set [4] is 1.01 ×10⁻⁶ cm/s.
For the compound `CC(C)OC(=O)c1cn(C2CC2)c2cc(N3CCNCC3)c(F)cc2c1=O`, the “fold change (FC)” value in data set [1], in data set [5] and in data set [6] was 0.5 in each case. In data set [2], the efflux ratio was 7. Further, the Papp B→A in data set [3] came out at 35.2 ×10⁻⁶ cm/s. Further, the Papp A→B in data set [4] stood at 4.69 ×10⁻⁶ cm/s.
Take `CCCOC(=O)c1cn(C2CC2)c2cc(N3CCNCC3)c(F)cc2c1=O`: the “fold change (FC)” value in data set [1], in data set [5] and in data set [6] was 0.5 throughout. In addition, the efflux ratio in data set [2] was found to be 146. Besides, the Papp B→A in data set [3] was determined as 62.8 ×10⁻⁶ cm/s. The Papp A→B in data set [4] worked out at 0.43 ×10⁻⁶ cm/s.
For the compound `CCCCOC(=O)c1cn(C2CC2)c2cc(N3CCNCC3)c(F)cc2c1=O`, the entries for the “fold change (FC)” value in data set [1], in data set [5] and in data set [6] were 27, 10 and 4, respectively. The efflux ratio in data set [2] amounted to 13. Also, the Papp B→A in data set [3] was 65.9 ×10⁻⁶ cm/s. In addition, the Papp A→B in data set [4] came to 4.95 ×10⁻⁶ cm/s.
On to `CCCCCCOC(=O)c1cn(C2CC2)c2cc(N3CCNCC3)c(F)cc2c1=O`, for which, in data set [2], the efflux ratio stood at 19. Besides, the Papp B→A in data set [3] amounted to 264 ×10⁻⁶ cm/s. The Papp A→B in data set [4] came out at 13.9 ×10⁻⁶ cm/s.
On the same counts, the results for `O=C(OCc1ccccc1)c1cn(C2CC2)c2cc(N3CCNCC3)c(F)cc2c1=O` are 18, 116 ×10⁻⁶ cm/s and 6.42 ×10⁻⁶ cm/s.
With `CCOC(=O)c1cn(C2CC2)c2cc(N3CCNCC3)c(F)cc2c1=O` [CIPROFLOXACIN ETHYL ESTER], the “fold change (FC)” value in data set [1], in data set [5] and in data set [6] was 2 each time. Further, in data set [2], the efflux ratio turned out to be 7. Besides, the Papp B→A in data set [3] came to 24.3 ×10⁻⁶ cm/s. Besides, the Papp A→B in data set [4] worked out at 3.45 ×10⁻⁶ cm/s.
